Experimental data from different studies.
Compare with care: the assays were run in different laboratories. Values after ≈ are worked out from the molar mass of the structure shown.

Compound	assay	system	conditions	measurement	value
CC(C)NCC(O)COc1cccc2ccccc12 (centres unmarked)	–	Caco-2	5 µM, 2 h	Papp A→B	18.4 ×10⁻⁶ cm/s
Cn1cncc1[C@@](N)(c1ccc(Cl)cc1)c1ccc2c(c1)c(-c1cccc(Cl)c1)cc(=O)n2C	–	FaSSIF	pH 6.5, 37 °C	solubility	14.1 µg/mL (≈ 28.8 µM)
CC[C@@](O)(c1ccc(C(F)(F)F)c(C#N)c1)c1c2ccn(C3CC3)c(=O)c2nn1C	nephelometry	aqueous buffer	30 min, pH 6.5	kinetic solubility	20 to 40 µM (≈ 8.33 to 16.7 µg/mL)
CC1(F)CN(C(=O)Cn2c(=O)c(C(=O)NCc3ccc(Cl)cc3)cc3nc(N4CCNC4=O)cnc32)C1	–	aqueous buffer	24 h, pH 7.4, 37 °C	thermodynamic solubility	< 1.56 µM
Cc1c(C(=O)O)ccc2c3n(nc12)[C@@H]1[C@H](C3)N(CC2CC2)[C@@]2(C(=O)Nc3cc(Cl)ccc32)[C@H]1c1cccc(Cl)c1F	–	male dog, plasma	oral, 2 mg/kg	bioavailability	109%
CCCCC(CC)CNC(=N)NC(=N)NCCCCCCNC(=N)NC(=N)NCC(CC)CCCC (centres unmarked)	–	Caco-2	5 µM, 2 h	Papp A→B	< 0.07 ×10⁻⁶ cm/s
Cn1nc2c(=O)n(C3CC3)ncc2c1[C@](O)(c1ccc(C(F)(F)F)c(Cl)c1)C(F)(F)F	nephelometry	aqueous buffer	30 min, pH 6.5	kinetic solubility	5 to 10 µM (≈ 2.33 to 4.67 µg/mL)
Cn1cncc1[C@@](N)(c1ccc(Cl)cc1)c1ccc2c(c1)c(-c1cccc(Cl)c1)cc(=O)n2C	–	beagle dog, plasma	oral, 10 mg/kg, single dose	bioavailability	65%
Cn1nc2c(=O)n(C3CC3)nc(C3CC3)c2c1Cc1ccc(C(F)(F)F)c(F)c1	nephelometry	aqueous buffer	30 min, pH 6.5	kinetic solubility	6.3 to 12.5 µM (≈ 2.56 to 5.08 µg/mL)
CC(C)C[C@H](NC(=O)[C@@H]1COCCCCCC(=O)NCC(=O)N2CCC[C@H]2C(=O)N1)C(=O)[C@@]1(C)CO1	–	Caco-2	10 µM, 2 h, pH 7.4	Papp B→A	7.25 ×10⁻⁶ cm/s
CN1CCN(c2cnc3c(cc(C(=O)NCc4ccc(Cl)cc4)c(=O)n3CC(=O)N3CC(C)(F)C3)n2)C1=O	–	aqueous buffer	24 h, pH 7.4, 37 °C	thermodynamic solubility	< 1.56 µM
C[C@H]1COC2=C1C(=O)C(=O)c1c2ccc2c1CCCC2(C)C	–	PBS	24 h, pH 4, 25 °C	thermodynamic solubility	15.8 µg/mL
CCn1cc(Cl)c2c(Cc3ccc(N4CCCCC4)nc3)n(C)nc2c1=O	nephelometry	aqueous buffer	30 min, pH 6.5	kinetic solubility	40 to 80 µM (≈ 15.4 to 30.9 µg/mL)
CO[C@]1(C(=O)N[C@@H](C)c2ccc(-n3cc(F)cn3)nc2)CC[C@H](c2nc(C)cc(Nc3cc(C)[nH]n3)n2)CC1	–	–	–	pKa	6.71
